This note sets out measurements from ChEMBL document CHEMBL4152242, “Synthesis and biological activity of novel tert-butyl and tert-pentylphenoxyalkyl piperazine derivatives as histamine H3R ligands” (Eur J Med Chem, 2018).

The target of one data set is Histamine H3 receptor (Homo sapiens, UniProt Q9Y5N1). The data set is described as follows: Displacement of [3H]Nalpha-methylhistamine from recombinant human H3 receptor expressed in HEK293 cells after 90 mins by liquid scintillation counting method. Format: cell-based. Summed up:
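Thawed, homogenized membranes from HEK-293 cells stably expressing full-length human H3R, incubated 90 min at RT with shaking with 2 nM [3H]Nα-methylhistamine (KD 3.08 nM) and 5–11 concentrations (0.01 nM–10 µM). Nonspecific binding with pitolisant 10 µM. GF/B filtration (0.3% PEI), ice-cold water washes, scintillation counting. Ki by Cheng-Prusoff; mean (95% CI), ≥3 experiments in at least duplicate.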
(Loss of bound radioactivity is the signal in a displacement assay; it reports binding, not function.)

Data set [1] concerns Mus musculus. The experiment in a line: Anticonvulsant activity in maximal electroshock induced seizure TO mouse model assessed as suppression of tonic hind limb extension at 10 mg/kg, ip pretreated for 30 to 45 mins followed by maximal electroshock induction. Format: functional, organism-based.
The next data set has as its target Histamine H4 receptor (Homo sapiens, UniProt Q9H3N8). The data set is described as follows: Inhibition of human H4 receptor.
The subject of data set [2] is Rattus norvegicus. The experiment in a line: Reversal of RAMH-induced dipsogenia in Krf:(WI) WU rat assessed as inhibition of drinking response at 1.25 mg/kg, ip pretreated for 30 mins followed by RAMH stimulation for 20 mins measured for 30 mins relative to control. Format: functional. Summed up:
(§1)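 Male Wistar Krf:(WI) WU rats (<250 g), 6–8 per group. Compound, pitolisant or vehicle (1% Tween 80) given i.p. 30 min before RAMH 10 mg/kg i.p. Water intake measured for 30 min, starting 20 min after RAMH. Inhibition = 100 − (individual intake / RAMH-group intake) × 100. ED50 by log-probit with 95% CL; one-way ANOVA with Dunnett.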

Data set [3] is filed under the species Cavia porcellus. The data set is described as follows: (§2) Antagonist activity at muscarinic receptor in guinea pig ileum assessed as carbachol-induced ileum contraction measured after 15 mins. Summed up:
(§3)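 Male guinea-pig ileum (300-400 g), 2 cm segments in Krebs solution at 37°C, pH 7.4, O2/CO2 19:1, 0.5 g resting tension, 60 min equilibration. Cumulative agonist curves were run with histamine (10 nM–10 µM; H1) or carbachol (3 nM–3 µM; muscarinic), then repeated after 15 min with one antagonist concentration per tissue. Responses were taken as % of first-curve Emax, with pA2 from Schild analysis or pKB from the concentration ratio.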

For data set [4], the target named is Histamine H1 receptor (Cavia porcellus) (UniProt P31389). The experiment in a line: Antagonist activity at H1 receptor in guinea pig ileum assessed as inhibition of histamine-induced ileum contraction measured after 15 mins. Summed up:
as §3

For data set [5], the system named is Mus musculus. The data set is described as follows: Reversal of scopolamine-induced memory deficit in Albino Swiss CD-1 mouse assessed as increase in step through latency time at 2.5 to 30 mg/kg, ip treated for 1 hr before training followed by scopolamine challenge 30 mins before training measured 24 hrs after training trial by passive avoidance test. Format: functional, organism-based.

The subject of data set [6] is Mus musculus. The data set is described as follows: Anticonvulsant activity in ip dosed maximal electroshock induced seizure TO mouse model assessed as suppression of tonic hind limb extension pretreated for 30 to 45 mins followed by maximal electroshock induction. Format: functional, organism-based. (In the maximal electroshock model the usual endpoint is tonic extension of the hind limbs.)

Data set [7] has as its target Histamine H1 receptor (Cavia porcellus) (UniProt P31389). The experiment in a line: Agonist activity at H1 receptor in guinea pig ileum assessed as induction of ileum contraction measured after 15 mins.
Data set [8] deals with Rattus norvegicus. The data set is described as follows: Reversal of RAMH-induced dipsogenia in ip dosed Krf:(WI) WU rat assessed as inhibition of drinking response pretreated for 30 mins followed by RAMH stimulation for 20 mins measured for 30 mins. Format: functional. Summed up: as §1
The test system of data set [9] is Mus musculus. The data set is described as follows: Reversal of scopolamine-induced memory deficit in Albino Swiss CD-1 mouse assessed as increase in step through latency time at 2.5 to 30 mg/kg, ip treated for 1 hr prior to testing followed by scopolamine challenge measured after 30 mins by passive avoidance test. Format: functional, organism-based.
Data set [10] concerns the target Histamine H1 receptor (Cavia porcellus) (UniProt P31389). The experiment in a line: Competitive antagonist activity at H1 receptor in guinea pig ileum assessed as inhibition of histamine-induced ileum contraction measured after 15 mins. Summed up:
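Ileum from male guinea pigs cut into 2 cm segments in Krebs at 37°C, pH 7.4, O2/CO2 19:1, 0.5 g resting tension, equilibrated 60 min. Cumulative histamine curve (10 nM–10 µM), then 15 min with one antagonist concentration per tissue and a repeat curve. Responses are % of first-curve max. pA2 comes from Schild analysis if slope ≈1, otherwise pKB from concentration ratio; 4–8 repeats.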

The nature of data set [11]: Drug metabolism in human liver microsomes after 2 hrs by UPLC analysis. Format: ADME, microsome. Conditions: read-out: Drug metabolism. Summed up:
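Incubation with human liver microsomes for 120 min; reaction mixture analysed by UPLC-MS, with MS fragmentation used to identify metabolites. In silico site-of-metabolism prediction run alongside.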
(Microsomes from liver hold many membrane-bound enzymes, among them those of drug oxidation.)

For data set [12], the species on record is Cavia porcellus. The experiment in a line: Agonist activity at muscarinic receptor in guinea pig ileum assessed as induction of ileum contraction measured after 15 mins.
Data set [13] relates to Mus musculus. The experiment in a line: Toxicity in TO mouse model assessed as mortality at 10 mg/kg, ip. Format: organism-based. The following applies: in vivo.
The nature of data set [14]: as §2. The following applies: Cavia porcellus, 0.25 h; read-out: pA2 (converted). Summed up: as §3

The source made the active and inactive calls. The rule behind the calls is not given here.

Chain of Histamine H1 receptor (Cavia porcellus) (P31389 whole entry): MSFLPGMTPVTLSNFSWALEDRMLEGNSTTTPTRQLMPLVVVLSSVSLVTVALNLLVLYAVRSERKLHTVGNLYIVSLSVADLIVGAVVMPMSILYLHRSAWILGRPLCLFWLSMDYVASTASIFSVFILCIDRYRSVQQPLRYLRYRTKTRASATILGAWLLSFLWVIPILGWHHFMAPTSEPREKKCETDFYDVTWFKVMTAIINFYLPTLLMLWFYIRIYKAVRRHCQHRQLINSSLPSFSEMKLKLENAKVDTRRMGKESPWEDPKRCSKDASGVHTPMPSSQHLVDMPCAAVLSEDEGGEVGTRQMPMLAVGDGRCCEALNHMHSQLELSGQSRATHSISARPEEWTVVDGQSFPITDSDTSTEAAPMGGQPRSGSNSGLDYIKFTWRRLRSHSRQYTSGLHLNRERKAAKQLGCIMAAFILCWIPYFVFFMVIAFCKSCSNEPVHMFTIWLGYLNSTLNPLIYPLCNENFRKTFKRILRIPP
Chain of Histamine H3 receptor (Q9Y5N1 whole entry): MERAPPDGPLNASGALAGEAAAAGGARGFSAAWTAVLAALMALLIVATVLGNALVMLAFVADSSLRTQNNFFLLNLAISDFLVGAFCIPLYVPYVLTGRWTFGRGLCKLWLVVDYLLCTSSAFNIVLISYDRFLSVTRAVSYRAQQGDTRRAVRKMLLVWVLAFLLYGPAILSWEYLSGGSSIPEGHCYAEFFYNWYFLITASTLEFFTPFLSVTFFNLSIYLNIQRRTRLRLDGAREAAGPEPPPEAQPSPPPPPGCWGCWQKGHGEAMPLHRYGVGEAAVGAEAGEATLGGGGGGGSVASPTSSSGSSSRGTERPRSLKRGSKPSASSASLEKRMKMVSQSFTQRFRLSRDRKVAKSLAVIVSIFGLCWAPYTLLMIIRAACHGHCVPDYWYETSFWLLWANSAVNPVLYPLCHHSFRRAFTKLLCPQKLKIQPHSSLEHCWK
Chain of Histamine H4 receptor (Q9H3N8 whole entry): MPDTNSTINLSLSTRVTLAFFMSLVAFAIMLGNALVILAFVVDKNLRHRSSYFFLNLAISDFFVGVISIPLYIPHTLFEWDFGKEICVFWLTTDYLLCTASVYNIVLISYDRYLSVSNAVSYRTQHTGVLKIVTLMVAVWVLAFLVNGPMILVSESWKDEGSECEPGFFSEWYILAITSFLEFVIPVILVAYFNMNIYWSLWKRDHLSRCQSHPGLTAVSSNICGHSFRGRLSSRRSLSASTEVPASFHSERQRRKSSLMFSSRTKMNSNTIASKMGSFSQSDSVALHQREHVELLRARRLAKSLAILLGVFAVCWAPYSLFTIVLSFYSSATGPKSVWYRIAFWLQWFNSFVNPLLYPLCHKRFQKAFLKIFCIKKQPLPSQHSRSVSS

The Ki is a dissociation constant, usually derived from enzyme kinetics or from competition with a known ligand. `CC(C)(C)c1ccc(OCCCCN2CCN(c3ccccn3)CC2)cc1`: at Histamine H3 receptor, the Ki is 2.96 µM.

As to `CC(C)(C)c1ccc(OCCCN2CCN(c3ccncc3)CC2)cc1`, the Ki on Histamine H3 receptor stood at 0.016 µM. In the data set on Mus musculus [1], the outcome was Active.

`CC(C)(C)c1ccc(OCCCCN2CCN(c3cccnc3)CC2)cc1`: at Histamine H3 receptor, the Ki was 3.42 µM.

In the case of `CCC(C)(C)c1ccc(OCCCN2CCN(c3cnccn3)CC2)cc1`, the Ki at Histamine H3 receptor was determined as 6.21 µM.

Consider `CCC(C)(C)c1ccc(OCCCCN2CCN(C(=O)C3CCCO3)CC2)cc1` (stereo not given), for which, at Histamine H3 receptor, the Ki is > 10 µM.

For the compound `CCC(C)(C)c1ccc(OCCCCN2CCN(c3ccncc3)CC2)cc1`, the Ki at Histamine H3 receptor turned out to be 0.12 µM. In addition, in the data set with Mus musculus [1], the outcome was Active.

As for `CC(C)(C)c1ccc(OCCCN2CCCCC2)cc1`, on Histamine H3 receptor, the Ki is 0.022 µM.

As to `CC(C)(C)c1ccc(OCCCN2CCN(c3cccnc3)CC2)cc1`, the Ki at Histamine H3 receptor came to 8.16 µM.

Regarding `CCC(C)(C)c1ccc(OCCCCN2CCN(c3cccnc3)CC2)cc1`, the Ki at Histamine H3 receptor was > 10 µM.

As for `CCC(C)(C)c1ccc(OCCCN2CCN(c3ccncc3)CC2)cc1`, at Histamine H3 receptor, the Ki was found to be 0.0306 µM. Moreover, the outcome in the data set with Mus musculus [1] was Active.

For orientation: inhibition in vivo means the percentage by which the read-out fell short of the control. Turning to `Clc1ccc(CCCOCCCN2CCCCC2)cc1` [PITOLISANT], the Ki at Histamine H4 receptor was > 100 µM. The inhibition in vivo at 1.25 mg/kg with Rattus norvegicus [2] is 87.4%.

`CC(C)(C)c1ccc(OCCCN2CCN(c3ncccn3)CC2)cc1`: on Histamine H3 receptor, the Ki came out at 3.83 µM.

`CCC(C)(C)c1ccc(OCCCN2CCN(c3cccnc3)CC2)cc1`: at Histamine H3 receptor, the Ki was found to be 3.65 µM.

For `CC(C)(C)c1ccc(OCCCN2CCN(c3ccccn3)CC2)cc1`, the Ki at Histamine H3 receptor was > 10 µM.

The term pKb denotes the Kb on a negative log10 scale, so that one unit is a factor of ten. For orientation: ED50 means the midpoint of the dose-response relation. In the case of `CC(C)(C)c1ccc(OCCCCN2CCN(c3ccncc3)CC2)cc1`, the inhibition result (in the data set filed under Cavia porcellus [3]; in [4]; in the data set on Rattus norvegicus [8]) was “Dose-dependent effect” each time. The pKb in the data set filed under Cavia porcellus [3] came out at 6.39; in [10], 6.15. In addition, in the data set on Mus musculus [5], the outcome was Active. Also, in the data set on Mus musculus [6], the Activity entry is “Dose-dependent effect”. Besides, the result (in data set [7]; in the data set with Mus musculus [9]; in the data set listed under Cavia porcellus [12]) was inactive. In the data set on Rattus norvegicus [8], the ED50 is 10.7 mg/kg. Further, the Ki on Histamine H3 receptor amounted to 0.0378 µM. The metabolised at 2 h in [11] was found to be 30%.

`CC(C)(C)c1ccc(OCCCCN2CCN(C(=O)C3CCCO3)CC2)cc1` (stereo not given): at Histamine H3 receptor, the inhibitory constant (Ki) is > 10 µM.

Take `CC(C)(C)c1ccc(OCCCCN2CCN(c3cnccn3)CC2)cc1`: at Histamine H3 receptor, the Ki amounted to 5.48 µM.

Take `CCC(C)(C)c1ccc(OCCCN2CCN(c3ccccn3)CC2)cc1`: the Ki on Histamine H3 receptor was determined as 5.2 µM.

In the case of `CCC(C)(C)c1ccc(OCCCCN2CCN(c3ccccn3)CC2)cc1`, the Ki on Histamine H3 receptor worked out at 0.482 µM.

As for `CC(C)(C)c1ccc(OCCCCN2CCN(c3ncccn3)CC2)cc1`, the Ki at Histamine H3 receptor came out at 0.883 µM.

With `CCC(C)(C)c1ccc(OCCCN2CCN(C(=O)C3CCCO3)CC2)cc1` (stereo not given), on Histamine H3 receptor, the Ki was > 10 µM.

With `O=C1NC(=O)C(c2ccccc2)(c2ccccc2)N1` [PHENYTOIN], the Activity result in the data set with Mus musculus [13] is given as “Non-Toxic”. The outcome with Mus musculus [1] was Active.

Consider `CC(C)(C)c1ccc(OCCCN2CCN(C(=O)C3CCCO3)CC2)cc1` (stereo not given), for which the inhibitory constant (Ki) on Histamine H3 receptor is > 10 µM.

For the compound `CN1[C@@H]2CC[C@H]1C[C@@H](OC(=O)C(CO)c1ccccc1)C2` (stereo not given in full) [ATROPINE], the Kb in [14] is 0.00104 µM.

On to `CCC(C)(C)c1ccc(OCCCCN2CCN(c3cnccn3)CC2)cc1`, for which the Ki at Histamine H3 receptor is 0.683 µM.

As to `CC(C)(C)c1ccc(OCCCN2CCN(c3cnccn3)CC2)cc1`, the Ki on Histamine H3 receptor amounted to 8.74 µM.

As to `CCC(C)(C)c1ccc(OCCCCN2CCN(c3ncccn3)CC2)cc1`, on Histamine H3 receptor, the Ki was 2.26 µM.

On to `CCC(C)(C)c1ccc(OCCCN2CCN(c3ncccn3)CC2)cc1`, for which the inhibition constant (Ki) at Histamine H3 receptor came to 5.41 µM.
